According to article PMC6476708 (Psychopharmacology, 2018):

Experiments:
human SERT [1] = target: T1, human SERT (Homo sapiens, UniProt P31645); experiment: Uptake inhibition in HEK-293 cells expressing human SERT; format: cell-based
DAT [2] = conditions: 100 μM drug; ref Dolan et al. (2018); cited from earlier work
DAT [3] = target: T2, DAT (Rattus norvegicus, UniProt P23977); experiment: Uptake inhibition of [3H]dopamine in rat brain synaptosomes; format: biochemical; conditions: for DAT/SERT ratio ([DAT IC50]^−1/[SERT IC50]^−1): synaptosome uptake assays, higher value indicates greater DAT-selectivity
T2 sequence (P23977 whole entry): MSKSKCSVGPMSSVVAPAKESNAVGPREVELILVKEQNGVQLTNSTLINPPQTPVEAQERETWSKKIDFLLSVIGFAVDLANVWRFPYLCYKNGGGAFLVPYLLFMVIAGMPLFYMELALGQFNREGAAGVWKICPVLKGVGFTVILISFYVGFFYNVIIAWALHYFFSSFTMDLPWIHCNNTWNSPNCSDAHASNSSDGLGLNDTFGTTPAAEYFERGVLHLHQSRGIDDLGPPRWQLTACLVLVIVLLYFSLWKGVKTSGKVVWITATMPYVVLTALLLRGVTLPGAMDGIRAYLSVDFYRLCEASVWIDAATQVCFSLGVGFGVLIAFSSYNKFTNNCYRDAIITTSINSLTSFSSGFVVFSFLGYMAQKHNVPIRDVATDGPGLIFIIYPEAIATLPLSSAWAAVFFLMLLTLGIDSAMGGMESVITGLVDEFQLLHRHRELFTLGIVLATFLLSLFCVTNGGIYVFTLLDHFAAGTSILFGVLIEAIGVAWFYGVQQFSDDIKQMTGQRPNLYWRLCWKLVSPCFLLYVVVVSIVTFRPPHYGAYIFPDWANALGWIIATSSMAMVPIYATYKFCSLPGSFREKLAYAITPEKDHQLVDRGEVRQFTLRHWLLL

SERT [4] = target: T3, SERT (Rattus norvegicus, UniProt P31652); experiment: Release of [3H]5-HT from rat brain synaptosomes; format: biochemical
T3 sequence (P31652 whole entry): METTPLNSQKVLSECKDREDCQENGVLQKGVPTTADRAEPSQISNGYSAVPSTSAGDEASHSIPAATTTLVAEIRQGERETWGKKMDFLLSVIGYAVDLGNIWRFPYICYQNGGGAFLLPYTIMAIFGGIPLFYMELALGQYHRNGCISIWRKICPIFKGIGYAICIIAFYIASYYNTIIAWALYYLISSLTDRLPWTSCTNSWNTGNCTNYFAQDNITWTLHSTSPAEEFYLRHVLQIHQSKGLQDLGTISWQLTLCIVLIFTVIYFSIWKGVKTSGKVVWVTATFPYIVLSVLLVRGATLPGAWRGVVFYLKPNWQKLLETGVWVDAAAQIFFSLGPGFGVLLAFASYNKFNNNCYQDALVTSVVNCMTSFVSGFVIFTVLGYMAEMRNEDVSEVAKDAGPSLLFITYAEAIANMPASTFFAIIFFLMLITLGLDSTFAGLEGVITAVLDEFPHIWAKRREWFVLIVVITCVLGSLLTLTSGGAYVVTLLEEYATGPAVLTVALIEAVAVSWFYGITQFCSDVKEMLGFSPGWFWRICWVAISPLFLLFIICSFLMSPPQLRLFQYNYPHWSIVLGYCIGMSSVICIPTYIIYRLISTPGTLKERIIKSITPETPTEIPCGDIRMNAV

human DAT [5] = target: T4, human DAT (Homo sapiens, UniProt Q01959); experiment: Transporter-mediated ionic currents, whole cell patch clamp, HEK-293 human DAT; format: cell-based; conditions: voltage clamped to −60 mV, 300 nM to 300 μM
T4 sequence (Q01959 whole entry, the tested form may be a part): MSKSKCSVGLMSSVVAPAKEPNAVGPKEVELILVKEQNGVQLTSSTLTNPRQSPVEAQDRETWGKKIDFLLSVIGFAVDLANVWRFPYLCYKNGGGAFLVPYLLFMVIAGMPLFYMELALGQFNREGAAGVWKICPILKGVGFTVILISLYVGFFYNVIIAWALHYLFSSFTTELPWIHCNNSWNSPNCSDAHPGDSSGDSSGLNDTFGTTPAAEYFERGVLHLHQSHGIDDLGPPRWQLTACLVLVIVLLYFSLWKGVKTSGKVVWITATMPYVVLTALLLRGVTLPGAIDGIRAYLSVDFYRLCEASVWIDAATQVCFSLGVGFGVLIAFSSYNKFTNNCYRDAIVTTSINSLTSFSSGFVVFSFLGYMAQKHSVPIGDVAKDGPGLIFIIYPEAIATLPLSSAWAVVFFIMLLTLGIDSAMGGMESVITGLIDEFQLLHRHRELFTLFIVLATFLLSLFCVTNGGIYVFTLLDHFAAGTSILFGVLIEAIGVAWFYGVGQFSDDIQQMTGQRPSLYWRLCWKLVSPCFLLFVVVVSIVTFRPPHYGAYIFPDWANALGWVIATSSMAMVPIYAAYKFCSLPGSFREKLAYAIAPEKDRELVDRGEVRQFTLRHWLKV
Outline: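 HEK-293 cells stably expressing human DAT were seeded at low density 24 h before recording. Whole-cell voltage clamp was held at −60 mV, with K-gluconate/EGTA pipette solution (pH 7.2) and NaCl/glucose HEPES bath (pH 7.4). Test compound (300 nM–300 μM) was applied by rapid superfusion. Passive holding currents were subtracted, traces low-pass filtered at 100 Hz, and currents normalised to 10 μM endogenous substrate. One-way ANOVA; n=3.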

motor activity = experiment: Motor activity and stereotypy; format: in vivo, rat; conditions: rats, 1 and 3 mg/kg i.v.; for motor activity (forward locomotion): compared to saline
Outline: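 Conscious, tethered male Sprague-Dawley rats were acclimated overnight in photobeam arenas and tracked for forward locomotion and stereotypy during microdialysis. Dosing was i.v. via jugular catheter: 1 mg/kg at time zero, then 3 mg/kg 60 min later; saline controls received 1 mL/kg on the same schedule. Data are % of basal preinjection values; N=6–7/group; two-way ANOVA (treatment × time) with Bonferroni tests against saline.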

DAT [6] = target: T2, DAT; experiment: Release of [3H]MPP+ from rat brain synaptosomes; format: biochemical; conditions: 0.1 nM to 10 μM
Outline: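 Crude synaptosomes were prepared from rat caudate: homogenized in ice-cold 10% sucrose, spun at 1000 g for 10 min, supernatant kept. They were preloaded for 1 h with 9 nM [3H]MPP+ in Krebs-phosphate buffer; all buffers contained 1 μM reserpine. Test compound was applied at 0.1 nM–10 μM in triplicate. Release was stopped by vacuum filtration and counted by scintillation. EC50 was derived by nonlinear regression; n=3.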

SERT [7] = target: T3, SERT; experiment: Uptake inhibition of [3H]5-HT in rat brain synaptosomes; format: biochemical
[8] = system: extracellular dopamine and 5-HT in nucleus accumbens; experiment: In vivo microdialysis in the nucleus accumbens of conscious rats; conditions: rat nucleus accumbens dialysate
Outline: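 Male Sprague-Dawley rats (300–400 g) were implanted under ketamine/xylazine with a jugular catheter and a nucleus accumbens guide cannula, then recovered ≥1 week. Probes were perfused with Ringer's at 0.6 μL/min, and 20-min dialysates were assayed for dopamine and 5-HT by HPLC-ECD. After three stable baselines, rats received 1 mg/kg i.v. at time zero, then 3 mg/kg at 60 min; controls received saline 1 mL/kg. Data are % of baseline; N=6–7/group; two-way ANOVA, Bonferroni.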

human SERT [9] = target: T1, human SERT; experiment: Transporter-mediated ionic currents, whole cell patch clamp, HEK-293 human SERT; format: cell-based; conditions: voltage clamped to −60 mV, 300 nM to 300 μM
human DAT [10] = target: T4, human DAT; experiment: Efflux; format: cell-based; conditions: HEK-293 human DAT, 10 μM drug, with or without 10 μM monensin
human SERT [11] = target: T1, human SERT; experiment: Efflux; format: cell-based; conditions: HEK-293 human SERT; for [3H]5-HT efflux at SERT: 10 μM drug; for effect of monensin on drug-evoked [3H]5-HT efflux at SERT: 10 μM drug plus 10 μM monensin
Outline: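 HEK-293 cells stably expressing YFP-tagged human SERT, seeded at 40,000 cells/well on poly-D-lysine-coated coverslips. Preloaded with 0.3 μM radiolabelled substrate for 20 min at 37 °C, then superfused at 25 °C, 0.7 mL/min, with Krebs Ringer HEPES (pH 7.4). Fractions collected every 2 min. After a 40-min washout baseline, 10 μM test compound was added alone or with 10 μM monensin. Cells were lysed in 1% SDS and counted by scintillation. Analysis: two-way ANOVA with Tukey; n=3, triplicate.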

human DAT [12] = target: T4, human DAT; experiment: Uptake inhibition in HEK-293 cells expressing human DAT; format: cell-based
DAT and SERT = conditions: HEK-293 cells, uptake inhibition; ref Simmler et al. 2013; 2014; cited from earlier work
[13] = 3 mg/kg i.v. given 60 min after 1 mg/kg

T1 sequence (P31645 whole entry): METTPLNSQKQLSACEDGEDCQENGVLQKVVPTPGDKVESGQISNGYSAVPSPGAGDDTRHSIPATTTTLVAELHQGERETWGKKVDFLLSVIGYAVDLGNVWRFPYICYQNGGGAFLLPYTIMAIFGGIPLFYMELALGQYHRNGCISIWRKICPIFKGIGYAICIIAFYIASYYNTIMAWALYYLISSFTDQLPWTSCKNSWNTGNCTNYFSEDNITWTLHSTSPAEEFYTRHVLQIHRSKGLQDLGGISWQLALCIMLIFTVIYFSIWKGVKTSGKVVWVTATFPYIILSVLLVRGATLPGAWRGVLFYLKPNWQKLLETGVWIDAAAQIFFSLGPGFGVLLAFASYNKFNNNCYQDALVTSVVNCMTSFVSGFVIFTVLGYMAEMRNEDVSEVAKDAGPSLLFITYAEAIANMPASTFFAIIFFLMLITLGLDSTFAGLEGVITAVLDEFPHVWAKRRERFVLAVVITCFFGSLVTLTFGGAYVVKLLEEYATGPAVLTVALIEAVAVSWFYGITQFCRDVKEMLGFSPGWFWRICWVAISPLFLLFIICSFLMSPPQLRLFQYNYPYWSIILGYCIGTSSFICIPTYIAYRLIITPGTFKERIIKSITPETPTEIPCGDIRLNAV

What does the source list for `CCC(NC)C(=O)c1ccc2c(c1)OCO2` (stereo not shown) [butylone, 1-(1,3-Benzodioxol-5-yl)-2-(methylamino)butan-1-one]?
IC50 (human SERT [1]): 24400 ± 2000 nM; drug-induced current at DAT as fraction of current induced by dopamine (DAT [2]): < 20%; IC50 (DAT [3]): 400 ± 20 nM; DAT/SERT ratio ([DAT IC50]^−1/[SERT IC50]^−1) (DAT [3]): 3.6; EC50 (SERT [4]): 330 ± 40 nM; transporter-mediated currents at DAT (human DAT [5]): no discernable currents; motor activity (forward locomotion) (motor activity): increased motor activity; release of [3H]MPP+ at DAT (DAT [6]): failed to produce efficacious release; IC50 (SERT [7]): 1430 ± 160 nM; extracellular 5-HT levels increase ([8]; 1 mg/kg i.v.): 3 fold; extracellular dopamine levels above baseline ([8]; 1 mg/kg i.v.): 2 fold; extracellular 5-HT levels increase [8, 13]: ~7 fold; extracellular dopamine levels increase [8, 13]: about 3.5 fold; SERT-mediated inward currents (human SERT [9]): dose-related induction of SERT-mediated inward currents; [3H]MPP+ efflux at DAT (human DAT [10]): neither butylone nor pentylone evoked [^3H]MPP^+ efflux at DAT; [3H]5-HT efflux at SERT (human SERT [11]): evoked [^3H]5-HT efflux at SERT; effect of monensin on drug-evoked [3H]5-HT efflux at SERT (human SERT [11]): markedly enhanced; IC50 (human DAT [12]): 1440 ± 100 nM; DAT/SERT ratio (DAT and SERT): 2.1

With `CCCC(NC)C(=O)c1ccc2c(c1)OCO2` (stereo not shown) [pentylone, 1-(1,3-benzodioxol-5-yl)-2-(methylamino)pentan-1-one] as the compound, how does the IC50 (human SERT [1]) read?
Its IC50 is 11700 ± 500 nM.

What about the “drug-induced current at DAT as fraction of current induced by dopamine” value (DAT [2]) of the same compound?
The value was under 20%.

And the IC50 (DAT [3])?
Its IC50 is 120 ± 10 nM.

And the “DAT/SERT ratio ([DAT IC50]^−1/[SERT IC50]^−1)” value (DAT [3])?
The value was 11.4.

And the EC50 (SERT [4])?
The EC50 was 1030 ± 180 nM.

And the “efficacy of SERT-mediated release” value (SERT [4]; rat brain synaptosomes, [3H]5-HT release)?
The value was 48 % of Emax.

And the “transporter-mediated currents at DAT” value (human DAT [5])?
Its value is “no discernable currents”.

What about the “motor activity (forward locomotion)” value (motor activity) of the same compound?
Its value is “increased motor activity”.

What about the “stereotypy (repetitive movements)” value (motor activity; post hoc tests vs saline) of the same compound?
Its value is “increased stereotypy”.

And the “release of [3H]MPP+ at DAT” value (DAT [6])?
Its value is “failed to produce efficacious release”.

What about the IC50 (SERT [7]) of the same compound?
Its IC50 is 1360 ± 100 nM.

And the “extracellular 5-HT levels increase” value ([8]; 1 mg/kg i.v.)?
Its value is “no effect”.

What about the “extracellular dopamine levels above baseline” value ([8]; 1 mg/kg i.v.) of the same compound?
The value was 2 fold.

What about the “extracellular 5-HT levels increase” value [8, 13] of the same compound?
Its value is 3 fold.

What about the “extracellular dopamine levels increase” value [8, 13] of the same compound?
The value was “about 3.5 fold”.

What about the SERT-mediated inward currents (human SERT [9]) of the same compound?
Its SERT-mediated inward currents is “dose-related induction of SERT-mediated inward currents”.

And the “[3H]MPP+ efflux at DAT” value (human DAT [10])?
The value was “neither butylone nor pentylone evoked [^3H]MPP^+ efflux at DAT”.

And the “[3H]5-HT efflux at SERT” value (human SERT [11])?
Its value is “evoked [^3H]5-HT efflux at SERT”.

And the “effect of monensin on drug-evoked [3H]5-HT efflux at SERT” value (human SERT [11])?
The value was “markedly enhanced”.

What about the IC50 (human DAT [12]) of the same compound?
The IC50 was 310 ± 70 nM.

What about the DAT/SERT ratio (DAT and SERT) of the same compound?
The DAT/SERT ratio was 6.2.
